ChEMBL document CHEMBL3259808, “Optimization of antitrypanosomatid agents: identification of nonmutagenic drug candidates with in vivo activity” (J Med Chem, 2014)
pIC50: −log10 of the molar value. Calls of active or inactive are those of the source. The rule behind the calls is not given here.

Key:
Trypanosoma cruzi [1] = assay: Antitrypanosomal activity against Trypanosoma cruzi Tulahuen 2 epimastigotes assessed as growth inhibition after 5 days; type: functional, organism-based; settings: Trypanosoma cruzi, Tulahuen 2, 120 h
Outline: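 Epimastigotes were grown axenically at 28 °C in BHI-tryptose with 5% FBS and seeded from a 5–7 day culture at 1 × 10⁶ cells/mL. Drug from a DMSO stock was added (final DMSO ≤0.4%; the control contained 0.4% DMSO). Duplicates were run. A600 was read at day 5, and % inhibition was calculated relative to day-0 and control readings. IC50 = concentration that halves the absorbance ratio.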

[2] = Stability of the compound in aqueous solution assessed as compound remaining at 1 mM at pH 9 after 1 hr by TLC analysis; type: physicochemical; settings: aqueous solution, pH 9; read-out: Stability
Outline: (§1)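 DMSO stocks diluted to final 1 mM in KCl·HCl pH 1.0, citrate pH 6.0, Tris·HCl pH 7.4 or borax·HCl pH 9.0 buffer. Incubated 1 h at 37 °C, then ethyl acetate extracts checked by TLC for decomposition products.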

Salmonella typhimurium [3] = assay: Mutagenic activity in Salmonella typhimurium TA1537 at 0.03 to 0.2 ug/plate by Ames test in presence of mouse liver S9 fraction; type: toxicity, organism-based; settings: salmonella enterica subsp. enterica serovar typhimurium, in the assay text read “0.003 to 0.2 ug/plate” for “0.03 to 0.2 ug/plate”
Outline: (§2)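 Plate-incorporation Ames test on minimal glucose agar with 500 μL Aroclor-treated mouse liver S9 added. DMSO solutions were tested at five consecutive 3-fold dilutions from the highest non-toxic dose, in triplicate, with a DMSO negative control. Revertants were counted manually; a compound was scored mutagenic when revertants were at least twice the negative control for two or more consecutive doses.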

Salmonella typhimurium [4] = assay: Mutagenic activity in Salmonella typhimurium TA1535 at […] ug/plate by Ames test; type: toxicity, organism-based; settings: salmonella enterica subsp. enterica serovar typhimurium
Outline: (§3)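 Direct plate incubation on minimal glucose agar (Vogel-Bonner E). Compound toxicity to the bacteria was checked first. DMSO solutions were tested at five consecutive 3-fold dilutions, starting from the highest non-toxic dose, in triplicate, without metabolic activation. DMSO served as negative control. Revertants were counted manually; mutagenic = revertants at least double the negative control at two or more consecutive doses.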

Trypanosoma cruzi [5] = assay: Antitrypanosomal activity against Trypanosoma cruzi Sylvio X-10 amastigotes infected in African green monkey Vero cells assessed as eradication of amastigotes after 72 hrs by Giemsa staining-based assay; settings: Sylvio X-10, Vero
[6] = Stability of the compound in aqueous solution assessed as compound remaining at 1 mM at pH 7.4 after 1 hr by TLC analysis; type: physicochemical; settings: aqueous solution, pH 7.4; read-out: Stability; outline: as §1
Salmonella typhimurium [7] = assay: Mutagenic activity in Salmonella typhimurium TA98 at 6 to 500 ug/plate by Ames test in presence of mouse liver S9 fraction; type: toxicity, organism-based; settings: salmonella enterica subsp. enterica serovar typhimurium
Outline: (§4)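 Ames plate-incorporation assay with S. typhimurium TA98 in Vogel-Bonner E minimal glucose agar. Toxicity toward the bacteria was checked first. DMSO solutions were run in triplicate at five consecutive third-dilutions, starting at the highest non-toxic dose. Positive controls were 4-nitro-o-phenylenediamine (20.0 μg/plate) and 2-aminofluorene (10.0 μg/plate); DMSO was the negative control. Revertants were counted manually. A compound was called mutagenic when revertants were at least twice the negative control at two or more consecutive doses.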

Salmonella typhimurium [8] = assay: Mutagenic activity in Salmonella typhimurium TA1537 at 0.03 to 0.2 ug/plate by Ames test; type: toxicity, organism-based; settings: salmonella enterica subsp. enterica serovar typhimurium; outline: as §3
Salmonella typhimurium [9] = assay: Mutagenic activity in Salmonella typhimurium TA102 at […] ug/plate by Ames test; type: toxicity, organism-based; settings: salmonella enterica subsp. enterica serovar typhimurium; outline: as §3
Salmonella typhimurium [10] = assay: Mutagenic activity in Salmonella typhimurium TA98 at 6 to 500 ug/plate by Ames test; type: toxicity, organism-based; settings: salmonella enterica subsp. enterica serovar typhimurium; outline: as §4
[11] = Stability of the compound in aqueous solution assessed as compound remaining at 1 mM at pH 1 after 1 hr by TLC analysis; type: physicochemical; settings: read-out: Stability; outline: as §1
Trypanosoma cruzi [12] = assay: Antitrypanosomal activity against Trypanosoma cruzi Sylvio X-10 amastigotes infected in African green monkey Vero cells assessed as eradication of amastigotes after 5 days by Giemsa staining-based assay; type: functional, organism-based; settings: Sylvio X-10, Vero, 120 h
Outline: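 VERO cells in RPMI 1640 with 10% hiFCS were allowed to adhere for 24 h at 37 °C in 5% CO₂, then infected with tissue-derived trypomastigotes at 10:1. Free parasites were washed off after 24 h, and cultures were treated at five compound doses (text gives 72 h / 5 days). Cultures were methanol-fixed and Giemsa-stained, and infected cells were counted among 300. Quadruplicates were run in three independent experiments. IC50/IC90 were obtained by sigmoidal regression.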

Salmonella typhimurium [13] = assay: Mutagenic activity in Salmonella typhimurium TA100 at 3.09 to 250 ug/plate by Ames test; type: toxicity, organism-based; settings: salmonella enterica subsp. enterica serovar typhimurium; outline: as §3
Salmonella typhimurium [14] = assay: Mutagenic activity in Salmonella typhimurium TA100 at 3.09 to 250 ug/plate by Ames test in presence of mouse liver S9 fraction; type: toxicity, organism-based; settings: salmonella enterica subsp. enterica serovar typhimurium; outline: as §2
Salmonella typhimurium [15] = assay: Mutagenic activity in Salmonella typhimurium TA102 at […] ug/plate by Ames test in presence of mouse liver S9 fraction; type: toxicity, organism-based; settings: salmonella enterica subsp. enterica serovar typhimurium; outline: as §2
Salmonella typhimurium [16] = assay: Mutagenic activity in Salmonella typhimurium TA1535 at […] ug/plate by Ames test in presence of mouse liver S9 fraction; type: toxicity, organism-based; settings: salmonella enterica subsp. enterica serovar typhimurium; outline: as §2
[17] = Stability of the compound in aqueous solution assessed as compound remaining at 1 mM at pH 6 after 1 hr by TLC analysis; type: physicochemical; settings: aqueous solution, pH 6; read-out: Stability; outline: as §1
Salmonella typhimurium [18] = assay: Mutagenic activity in Salmonella typhimurium TA100 at 0.06 to 5 ug/plate by Ames test; type: toxicity, organism-based; settings: salmonella enterica subsp. enterica serovar typhimurium; outline: as §3
Salmonella typhimurium [19] = assay: Mutagenic activity in Salmonella typhimurium TA1535 at 0.06 to 5 ug/plate by Ames test in presence of mouse liver S9 fraction; type: toxicity, organism-based; settings: salmonella enterica subsp. enterica serovar typhimurium; outline: as §2
Salmonella typhimurium [20] = assay: Mutagenic activity in Salmonella typhimurium TA102 at 0.06 to 5 ug/plate by Ames test; type: toxicity, organism-based; settings: salmonella enterica subsp. enterica serovar typhimurium; outline: as §3
Salmonella typhimurium [21] = assay: Mutagenic activity in Salmonella typhimurium TA1535 at 0.06 to 5 ug/plate by Ames test; type: toxicity, organism-based; settings: salmonella enterica subsp. enterica serovar typhimurium; outline: as §3
[22] = Selectivity index, ratio of IC50 for human RBC to IC50 for Trypanosoma cruzi Sylvio X-10 amastigotes
Outline: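 Hemolysis: washed human erythrocytes (2% w/v in PBS) incubated 24 h at 37 °C with compound at final 50, 100 and 200 μM. Ten replicates per concentration. Hemoglobin release read at 405 nm against water lysis as 100%; amphotericin B 1.5 μM was the positive control. SI = IC50 red cells / parasite IC50 (Sylvio X-10 amastigotes or Tulahuen 2 epimastigotes).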

Trypanosoma cruzi [23] = assay: Antitrypanosomal activity against Trypanosoma cruzi Sylvio X-10 amastigotes infected in African green monkey Vero cells assessed as eradication of amastigotes at 5 uM after 5 days by optical microscopic analysis; type: functional, organism-based; settings: in the assay text read “after 72 hrs” for “after 5 days”
Outline: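 VERO cells infected with Sylvio X-10 parasites were treated with 5 μM compound and examined by optic microscopy after 72 h of incubation for intracellular amastigotes and trypomastigotes.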

Salmonella typhimurium [24] = assay: Mutagenic activity in Salmonella typhimurium TA1537 at 0.06 to 5 ug/plate by Ames test; type: toxicity, organism-based; settings: salmonella enterica subsp. enterica serovar typhimurium; outline: as §3
[25] = Selectivity index, ratio of IC50 for African green monkey Vero cells to IC50 for Trypanosoma cruzi Sylvio X-10 amastigotes; type: toxicity, cell-based; settings: read-out: Ratio IC50
Outline: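 VERO cytotoxicity: cells exposed 48 h at 37 °C, 5% CO2 to serial dilutions from a maximum of 2000 μM (DMSO stocks; DMSO <0.1% control); growth inhibition read by MTT at 570 nm. Amastigote IC50: Sylvio X-10-infected VERO cells, five doses, infected cells counted among 300 (Giemsa), quadruplicate, three experiments, sigmoidal fit. SI = IC50 VERO / IC50 amastigote.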

Trypanosoma cruzi [26] = assay: Antitrypanosomal activity against Trypanosoma cruzi Dm 28c epimastigotes assessed as growth inhibition after 5 days; type: functional, organism-based; settings: 120 h
[27] = Selectivity index, ratio of IC50 for mouse J774.1 cells to IC50 for Trypanosoma cruzi Sylvio X-10 amastigotes; type: toxicity; settings: read-out: Ratio IC50
Outline: (§5)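 J774.1 macrophages grown in DMEM with 10% heat-inactivated FCS and allowed to attach 48 h, then exposed 48 h at 37 °C to 12.5–400.0 μM. Triplicates. MTT 0.1 mg/mL for 3 h, read at 560 nm; IC50 by linear regression against the solvent control. SI = IC50 J774.1 / parasite IC50 (Sylvio X-10 amastigotes or Tulahuen 2 epimastigotes, the latter measured by A600 growth inhibition at day 5).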

Salmonella typhimurium [28] = assay: Mutagenic activity in Salmonella typhimurium TA100 at 0.06 to 5 ug/plate by Ames test in presence of mouse liver S9 fraction; type: toxicity, organism-based; settings: salmonella enterica subsp. enterica serovar typhimurium; outline: as §2
Salmonella typhimurium [29] = assay: Mutagenic activity in Salmonella typhimurium TA98 at 3.1 to 250 ug/plate by Ames test; type: toxicity, organism-based; settings: salmonella enterica subsp. enterica serovar typhimurium; outline: as §4
Salmonella typhimurium [30] = assay: Mutagenic activity in Salmonella typhimurium TA102 at 0.06 to 5 ug/plate by Ames test in presence of mouse liver S9 fraction; type: toxicity, organism-based; settings: salmonella enterica subsp. enterica serovar typhimurium; outline: as §2
Salmonella typhimurium [31] = assay: Mutagenic activity in Salmonella typhimurium TA1537 at 0.06 to 5 ug/plate by Ames test in presence of mouse liver S9 fraction; type: toxicity, organism-based; settings: salmonella enterica subsp. enterica serovar typhimurium; outline: as §2
[32] = Stability of the compound in eumulgin HRE 40, sodium oleate, soya phosphatidylcholine, cholesterol, and phosphate buffer at pH 7.4 at 4 degC; type: physicochemical
Outline: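 Storage stability of the compound in vehicle V2, a microemulsion of surfactant (Eumulgin HRE 40/sodium oleate/soya phosphatidylcholine, 10%), cholesterol oil phase (10%) and pH 7.4 phosphate buffer (80%), followed over 1 week at 4 °C.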

Salmonella typhimurium [33] = assay: Mutagenic activity in Salmonella typhimurium TA98 at 3.1 to 250 ug/plate by Ames test in presence of mouse liver S9 fraction; type: toxicity, organism-based; settings: salmonella enterica subsp. enterica serovar typhimurium; outline: as §4
Salmonella typhimurium [34] = assay: Mutagenic activity in Salmonella typhimurium TA98 at 0.3 to 40 ug/plate by Ames test in presence of mouse liver S9 fraction; type: toxicity, organism-based; settings: salmonella enterica subsp. enterica serovar typhimurium; outline: as §4
[35] = Selectivity index, ratio of IC50 for mouse J774.1 cells to IC50 for Trypanosoma cruzi Tulahuen 2 epimastigotes; type: toxicity; settings: read-out: Ratio IC50; outline: as §5
Salmonella typhimurium [36] = assay: Mutagenic activity in Salmonella typhimurium TA98 at 0.3 to 40 ug/plate by Ames test; type: toxicity, organism-based; settings: salmonella enterica subsp. enterica serovar typhimurium; outline: as §4

C=CCn1c(C)cs/c1=N/N=C/C=C/c1ccco1
pIC50 (Trypanosoma cruzi [1]): < 4.60 | remaining at 1 h, 1000 µM [2]: > 95% | Activity (Salmonella typhimurium [3]): Non-toxic | Activity (Salmonella typhimurium [4]): Non-toxic | IC90 (Trypanosoma cruzi [5]): 51 µM | remaining at 1 h, 1000 µM [6]: > 95% | Activity (Salmonella typhimurium [7]): Non-toxic | Activity (Salmonella typhimurium [8]): Non-toxic | Activity (Salmonella typhimurium [9]): Non-toxic | Activity (Salmonella typhimurium [10]): Non-toxic | remaining at 1 h, 1000 µM [11]: 90% | pIC50 (Trypanosoma cruzi [12]): 5.20 | Activity (Salmonella typhimurium [13]): Non-toxic | Activity (Salmonella typhimurium [14]): Non-toxic | Activity (Salmonella typhimurium [15]): Non-toxic | Activity (Salmonella typhimurium [16]): Non-toxic | remaining at 1 h, 1000 µM [17]: > 95%

Br.C=CCn1c(-c2ccccc2)cs\c1=N/N=C/C=C/c1ccco1.O
Activity (Salmonella typhimurium [18]): Non-toxic | pIC50 (Trypanosoma cruzi [1]): 5.49 | remaining at 1 h, 1000 µM [2]: > 95% | Activity (Salmonella typhimurium [19]): Non-toxic | Activity (Salmonella typhimurium [20]): Non-toxic | Activity (Salmonella typhimurium [21]): Non-toxic | Ratio IC50 [22]: > 196 | remaining at 1 h, 1000 µM [6]: > 95% | Activity (Trypanosoma cruzi [23]): Active | Activity (Salmonella typhimurium [24]): Non-toxic | selectivity ratio [25]: > 1000 | pIC50 (Trypanosoma cruzi [26]): 5.40 | selectivity ratio [27]: > 120 | remaining at 1 h, 1000 µM [11]: 90% | Activity (Salmonella typhimurium [28]): Non-toxic | pIC50 (Trypanosoma cruzi [12]): > 6.62 | Activity (Salmonella typhimurium [29]): Non-toxic | Activity (Salmonella typhimurium [30]): Non-toxic | Activity (Salmonella typhimurium [31]): Non-toxic | Stability [32]: Stable | Activity (Salmonella typhimurium [33]): Non-toxic | remaining at 1 h, 1000 µM [17]: > 95%

C=CCn1c(C)cs\c1=N/N=C/C=C/c1cccs1
pIC50 (Trypanosoma cruzi [1]): < 4.60 | Activity (Salmonella typhimurium [34]): Non-toxic | selectivity ratio [35]: < 7 | Activity (Salmonella typhimurium [36]): Non-toxic
